Measurements gathered from unrelated publications.
FGFR4: Fibroblast growth factor receptor 4 (FGFR4, Homo sapiens, UniProt P22455)

The inhibition of CCCS(=O)(=O)Nc1ccc(F)c(C(=O)c2c[nH]c3ncc(-c4ccc(Cl)cc4)cc23)c1F is reported as less than 10% (FGFR4; enzyme activity; inhibitor; 1 µM).
COc1cc(Cl)c(C(=O)N[C@@H](CN[C@H]2CC[C@@H](N)CC2)Cc2ccc(C#N)cc2)cc1-c1ccc(CN[C@H](C)c2ccc(C)cc2)o1 gave a remaining activity of 96% (FGFR4; enzyme activity; inhibitor; 1 µM).
COc1cc2ncnc(Nc3ccc(Oc4ccccc4)c(C)c3C)c2cc1OC gave an inhibition of -1% (FGFR4; enzyme activity; inhibitor; 1 µM).
CNC(=O)c1cc(Oc2ccc(NC(=O)Nc3ccc(Cl)c(C(F)(F)F)c3)cc2)ccn1 has an inhibition of 2% (FGFR4; enzyme activity; inhibitor; 0.3 µM).
With CC/C(=N\NC(=O)NCc1cccc(O)c1)c1ccc(O)c(C)c1O the inhibition was 3.5% (Fibroblast growth factor receptor 4 (FGFR4, Homo sapiens, UniProt P22455, V550L); enzyme activity; inhibitor; 0.1 µM).
For CN(C)C(=O)Cn1cc(-c2nc(C3(c4ccc(-c5cnc(N)nc5)cc4)CC3)no2)cn1, the remaining binding was 100% (FGFR4; cell-free assay; competition with immobilised ligand; 1 µM).
The remaining signal of O=C1Nc2ccc(Cl)cc2C1=Cc1cc(Cl)c(O)c(Cl)c1 is reported as 98% (FGFR4; cell-free assay; 0.5 µM).
With CCCCN(CCCC)C(=O)CN1C[C@H](c2cc(OC)c3c(c2)OCO3)[C@@H](C(=O)O)[C@@H]1CC(C)(C)CCC the remaining binding was 100% (FGFR4; cell-free assay; competition with immobilised ligand; 1 µM).
With C=CC(=O)Nc1cc(Nc2nccc(Nc3cc(Cl)c(F)cc3C(C)(C)O)n2)c(OC)cc1N1CC[C@@H](N(C)C)C1 the inhibition was 2% (FGFR4; enzyme activity; inhibitor; 1 µM).
The inhibition of CNc1cccc2cc(C(=O)Nc3ccc(C(=O)O)cc3)c(=O)[nH]c12 is reported as 2.6% (FGFR4; enzyme activity; inhibitor; 10 µM).
For Cc1ccc(C(=O)NCc2ccsc2)cc1C#Cc1cn(C(C)C)c2ncnc(N)c12, the activity vs control was 99% (FGFR4; enzyme activity; inhibitor; 1 µM).
For CC(C)(C)c1nc2c(s1)c1nc(N)ncc1c1ccc(NS(=O)(=O)c3c(F)cccc3F)c(F)c12, the remaining activity was 104% (FGFR4; enzyme activity; inhibitor; radiometric; 1 µM).
Cc1ccc(Nc2nccc(N(C)c3ccc4c(C)n(C)nc4c3)n2)cc1S(N)(=O)=O has a remaining signal of 68.3% (FGFR4; cell-free assay; 0.5 µM).
Cn1nc(C(=O)NCc2ccc(C(=O)O)cc2)cc1-c1ccc2[nH]ccc2c1 gave a remaining binding of 100% (FGFR4; cell-free assay; competition with immobilised ligand; 0.1 µM).
The inhibition of CCN(CC)CCNC(=O)c1c(C)[nH]c(/C=C2\C(=O)Nc3ccc(F)cc32)c1C is reported as 30% (FGFR4; enzyme activity; inhibitor; 10 µM).
For C[C@@]1(Cc2ccc(C#N)cc2)C(=O)N(c2cc(Cl)cc(Cl)c2)c2ncc(C(=O)NC3(c4nc(C5CCC5)no4)CC3)n21, the remaining binding was 96% (FGFR4; cell-free assay; competition with immobilised ligand; 1 µM).
Cc1cnc(NC2CCOCC2)nc1-n1cnc(C(=O)NC(CN)c2cc(F)cc(Cl)c2)c1 (centres unmarked) has a remaining activity of 105% (FGFR4; enzyme activity; inhibitor; radiometric; 1 µM).
NS(=O)(=O)c1cc(NC(=O)C2(c3ccccc3Cl)CC2)ccc1Oc1cccc(Cl)c1 gave a remaining binding of 100% (FGFR4; cell-free assay; competition with immobilised ligand; 1 µM).
With COc1ccc(COc2ccc(Cc3cnc(N)nc3N)cc2OC)cc1 the remaining signal was 99.7% (FGFR4; cell-free assay; 0.5 µM).
With CC(=O)N1CCC(c2ccc(C(=O)NC3=NCCN3)cc2C(F)(F)F)CC1 the remaining binding was 88% (FGFR4; cell-free assay; competition with immobilised ligand; 1 µM).
The remaining activity of O=C(Nc1cnn(-c2csc(C(=O)NC3COC3)c2)c1)Nc1ccccc1Cl is reported as 88.2% (FGFR4; enzyme activity; inhibitor; 5 µM).
For O=C(N1CCS(=O)(=O)CC1)N1C[C@H](c2ccc(OC(F)(F)F)cc2)C[C@H](c2nc(C3CC3)no2)C1, the remaining binding was 100% (FGFR4; cell-free assay; competition with immobilised ligand; 1 µM).
The remaining activity of O=C(Nc1cnn(-c2csc(C(=O)NC3COC3)c2)c1)Nc1c(F)cccc1Cl is reported as 99.6% (FGFR4; enzyme activity; inhibitor; 5 µM).
